RGS4 pot = RGS4 potentiation or activation; HEK293 M3R/inducible RGS4, carbachol calcium flux Fluo4; stronger effect = lower value; B-score at 10 µM; hit rate 0.92% among 310,000; AID 463111;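 active = B-score of the integrated calcium signal more than 4 SD below the library mean, with starting fluorescence not abnormally high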;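 note: negative B-score means reduced calcium response which marks RGS4 activation or potentiation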
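System – HEK293 FlpIn-TREx cells, stable M3R, doxycycline-inducible RGS4 · Reagent – ECmax carbachol challenge · Times – compound preincubation 20 min at room temperature before agonist · Technique – Fluo4 fluorescence kinetic imaging of calcium · Measure – B score of integrated Fluo4 ratio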
Kir21 block = blocks the mouse Kir2.1 inward-rectifier potassium channel; hit rate 0.85% among 310,000; B-score at 10 µM; AID 1672; HEK293-Kir2.1, FluxOR thallium flux fluorescence; stronger effect = lower value;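 active = fluorescence ratio B-score at or below minus 3 SD of library scores, with starting-brightness B-score within 2 SD, cut at about -4.2 in these data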;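 note: channel flux triggered by added potassium and thallium sulfate stimulus; B-score of peak minus minimum fluorescence over baseline after thallium stimulus; more negative B-score means stronger Kir2.1 block with less thallium influx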
MrgX1 PAM = allosterically activates human MrgX1 receptor signaling. Q96LB2. MrgX1-HEK293, Fluo-4 calcium flux, FDSS; stronger effect = higher value. B-score at 10 µM. hit rate 0.63% among 310,000;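 active = plate-corrected calcium response at least 3 library SD above typical, normal starting fluorescence, not activating the receptor alone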;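 note: compound read alongside a low EC10 to EC30 dose of BAM8-22 agonist; peak minus trough fluorescence over baseline measured at the second addition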
Target sequence (Q96LB2 whole entry, looked up): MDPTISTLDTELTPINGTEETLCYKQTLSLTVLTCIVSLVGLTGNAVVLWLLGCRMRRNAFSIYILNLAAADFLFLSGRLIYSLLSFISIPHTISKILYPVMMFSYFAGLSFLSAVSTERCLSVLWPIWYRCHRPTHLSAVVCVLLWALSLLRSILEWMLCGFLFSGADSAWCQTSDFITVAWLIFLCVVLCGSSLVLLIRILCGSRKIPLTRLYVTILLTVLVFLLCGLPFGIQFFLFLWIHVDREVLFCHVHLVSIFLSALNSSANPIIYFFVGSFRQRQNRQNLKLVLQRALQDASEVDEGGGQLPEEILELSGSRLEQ
RGS4 block = human RGS4 inhibition. hit rate 0.45% among 310,000. HEK293 M3R/RGS4 inducible, Fluo-4 calcium flux; stronger effect = higher value; triggered by carbachol at its EC20. B-score at 10 µM. P49798;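 active = B-score, a plate-corrected calcium signal, over three deviations above library mean, with baseline fluorescence within five deviations of library mean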;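 note: RGS4 expression induced by doxycycline in cells with stable M3 receptor; B-score is computed from the integrated fluorescence ratio over baseline after carbachol; higher B-score means a larger calcium signal and so more RGS4 inhibition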
Target sequence (P49798 whole entry, looked up): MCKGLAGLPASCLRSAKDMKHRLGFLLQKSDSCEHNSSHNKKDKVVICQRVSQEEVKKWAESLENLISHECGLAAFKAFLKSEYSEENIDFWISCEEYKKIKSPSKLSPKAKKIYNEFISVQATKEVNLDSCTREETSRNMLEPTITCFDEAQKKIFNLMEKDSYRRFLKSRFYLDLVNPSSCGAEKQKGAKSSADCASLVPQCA
MrgX1 agonist = activates human MrgX1 receptor signaling. B-score at 10 µM. Q96LB2. hit rate 0.44% among 310,000. MrgX1-HEK293 cells, Fluo-4 calcium fluorescence, agonist mode; stronger effect = higher value;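 active = calcium response B-score plate-corrected fluorescence ratio at least 3 library SD, with starting fluorescence B-score inside 5 SD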
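Assay system: MrgX1-expressing HEK293 cells / Amount: fifteen thousand cells per well / Doses: test compound in the initial addition of three / Timing: cells plated overnight, dye loaded 0.5 h 37 °C, 0.5 h room temperature / Technique: kinetic calcium dye fluorescence, Fluo-4 NW / Control set: positive and negative controls per plate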
MrgX1 antagonist = human MrgX1 receptor antagonism, primary screen | Q96LB2 | MRGX1-HEK293 calcium flux, Fluo-4, BAM8-22 antagonism; stronger effect = lower value | B-score at 10 µM | hit rate 1.3% among 310,000 | AID 588676;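 active = calcium-response B-score plate-corrected more than 3 library SD below zero, starting fluorescence within 5 deviations, no agonist response on first addition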;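 note: peak minus trough fluorescence over baseline after final BAM8-22 challenge near maximal dose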
RGS4 block valid = validation of RGS4 inhibitors; shares compounds with RGS4 block; HEK293 M3R/RGS4, carbachol calcium Fluo-4 fluorescence; carbachol added at its EC20; 0 = buffer wells, 100 = carbachol control; calcium response, % at 10 µM; hit rate 65% among 1,700; AID 492999;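 active = duplicate-averaged calcium response above the buffer-only control mean plus 5 SD of those controls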;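 note: integrated fluorescence ratio F max minus min over baseline F0; higher response in RGS4-induced cells means RGS4 inhibition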
M3R Ca ctr = counter-screen for RGS4 inhibitors: effect in non-induced cells; hit rate 20% among 1,900; HEK293 M3R non-induced, carbachol calcium Fluo-4; submaximal (EC20) carbachol stimulus; buffer wells 0%, carbachol control wells 100%; activity (percent), % at 10 µM; shares compounds with RGS4 block; call rule not given here;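 note: RGS4 induction absent so cells express M3R without RGS4; higher means more calcium signal and flags a non-specific hit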
RGS4 inh ctr2 = second counter-screen for RGS4 inhibitors: non-induced cells without carbachol. shares compounds with RGS4 block. HEK293 M3R/RGS4 non-induced, Fluo-4 calcium, no carbachol; normalised: buffer wells 0%, carbachol wells 100%. calcium response (agonist-mode artifact), % at 10 µM. hit rate 22% among 1,900. AID 493001;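 active = duplicate-averaged calcium rise in uninduced cells above buffer wells' mean plus 5 SD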
Starred values were filed as active, the others as inactive; i = inactive; · = no result shown. Compounds with a hit are over-represented: about 4.1% of the library has one in this group of screens.

SMILES | RGS4 pot | Kir21 block | MrgX1 PAM | RGS4 block | MrgX1 agonist | MrgX1 antagonist | RGS4 block valid | M3R Ca ctr | RGS4 inh ctr2
CN1C/C(=C/c2ccncc2)C(=O)/C(=C/c2ccncc2)C1 | i | 0.06 | i | 20.6* | i | i | 80.0%* | i | i
COc1ccc(N2CCN(C(=S)Nc3cccc(C)c3C)CC2)cc1 | i | 1.77 | i | i | i | i | · | · | ·
NC(=O)N/N=C/c1ccc(-n2nncc2-c2ccc(Cl)cc2)cc1 | i | -0.23 | i | 6.25* | i | i | 20.0%* | 41.0%* | i
COc1cccc(NC(=O)CNC(=O)Cn2cnc3sc4c(c3c2=O)CCCC4)c1 | i | 1.39 | i | i | i | i | · | · | ·
Cc1ccc(N=C2S/C(=C/c3cccc(OCC(=O)O)c3)C(=O)N2C)cc1C | i | 1.13 | i | i | i | i | · | · | ·
Cc1cccc(C2c3[nH]c4ccccc4c3CCN2C(=O)Cc2n[nH]c(C)n2)n1 (stereo unspecified) | i | 1.85 | i | i | i | i | · | i | i
O=C(COC(=O)c1ccc(CNS(=O)(=O)c2ccc(F)c(Cl)c2)cc1)NC1CCCCCCC1 | i | 2.13 | i | i | i | i | · | · | ·
O=C(N/N=C1/CC2C=CCC12)c1ccc(Br)o1 (stereo unspecified) | i | 1.41 | i | i | i | i | · | · | ·
Nc1nc(Nc2ccccc2)nc(N2CCCC2)c1[N+](=O)[O-] | i | 1.7 | i | i | i | i | · | · | ·
O=S(=O)(NCc1cc(-c2ccc(Cl)cc2)no1)c1ccc(Cl)cc1 | i | -0.78 | i | i | i | i | · | · | ·
O=C1C(Cl)=C(N2CCC(C(=O)O)CC2)C(=O)c2ccccc21 | i | -0.09 | 14.6* | 8.76* | i | i | 39.0%* | i | i
COc1ccc2c(c1)-c1nc(NC(=O)c3ccco3)sc1CC2 | i | 0.71 | i | 17.3* | i | i | 48.0%* | 59.0%* | i
Cc1ncoc1C(=O)N1CCCC(C(=O)c2ccc(Oc3ccccc3)cc2)C1 (stereo unspecified) | i | 1.04 | i | i | i | i | · | · | ·
COc1ccc2c(c1)Cc1sc(NC(=O)c3ccco3)nc1-2 | i | -0.25 | i | i | i | i | · | i | i
O=C(N/N=C/c1c[nH]c2ccccc12)c1[nH]c2ccc(Br)cc2c1-c1ccccc1 | i | 0.77 | · | 6.95* | · | · | 18.0%* | 28.5%* | i
COCC(=O)NC1CC2CCCC(C1)N2Cc1ccccc1 (stereo unspecified) | i | -0.63 | i | i | i | i | · | · | ·
CCOC(=O)Cc1nnc(NC(=O)CSc2ccc(C)cc2)s1 | i | -0.14 | i | i | i | i | · | · | ·
CN(C)C(=C(C#N)C#N)N1CCN(c2ccc(Cl)cc2)CC1 | i | -0.08 | i | i | i | i | · | · | ·
COc1ccccc1NS(=O)(=O)c1ccc2oc(SC)nc2c1 | i | 0.85 | i | i | i | i | · | · | ·
COc1ccccc1Nc1nc(-c2cccc([N+](=O)[O-])c2)cs1 | i | 1.9 | i | i | i | i | · | · | ·
O=C(Nc1nnc(-c2ccc(Cl)cc2)o1)C1CCCCC1 | i | -1.9 | i | i | i | i | · | · | ·
O=CC1=C(c2ccccc2)Oc2ccccc2O1 | i | -7.61* | i | 10.2* | i | i | 19.0%* | 39.5%* | i
Cn1c(C(=O)N(Cc2ccccc2)Cc2ccccn2)cc2sccc21 | i | -0.98 | i | i | i | i | · | · | ·
COc1cccc(N2[C@@H](CC(C)=O)c3ccc(/C=C/C(C)=O)cc3S2(=O)=O)c1 | i | -0.38 | i | 8.2* | i | i | 31.5%* | 54.5%* | i
Cc1ccc(C(C[N+](=O)[O-])c2c(-c3ccccc3O)[nH][nH]c2=O)cc1 (stereo unspecified) | i | -9.49* | i | 6.31* | i | i | 33.5%* | 68.5%* | 21.5%*
SMILES | RGS4 pot | Kir21 block | MrgX1 PAM | RGS4 block | MrgX1 agonist | MrgX1 antagonist | RGS4 block valid | M3R Ca ctr | RGS4 inh ctr2
Cc1ccccc1C(=O)NC1CC2CCCC(C1)N2Cc1ccccc1 (stereo unspecified) | i | -0.07 | i | i | i | i | · | · | ·
COc1cc(/C=C(\C#N)C(N)=O)ccc1OS(=O)(=O)c1ccc(C)cc1 | i | -3.86 | i | 4.86* | 42.6* | i | 30.0%* | 40.5%* | 31.0%*
Cc1ccc(C(=O)NNC(=O)c2cccc(C)c2)cc1 | i | -0.24 | i | i | i | i | · | · | ·
COCCn1c(-c2cccs2)csc1=Nc1cccnc1 | i | 0.45 | i | i | i | i | · | · | ·
Cc1ccc(-c2nn(-c3ccccc3)cc2/C=N/n2c(-c3ccncc3)n[nH]c2=S)cc1 | i | -1.26 | i | i | i | i | i | i | i
COC(=O)c1cc(O)cc(OC)c1Oc1cc(C)cc(O)c1C(=O)O | · | · | i | · | i | i | · | · | ·
Cc1cc(O)c(C(C)C)cc1N=Nc1ccccc1C(=O)O | i | -1.37 | i | i | i | i | · | · | ·
CCn1c(/C=C/c2c[nH]c3ccccc23)nc2ccccc2c1=O | i | -0.56 | i | i | i | i | · | · | ·
Nn1c(Nc2ccccc2)nc2sc3c(c2c1=O)CCC3 | i | 1.46 | · | 4.83* | · | · | 13.5%* | i | i
Cc1cc(C(=O)CN2C(=O)NC(c3ccccc3)(c3ccccc3)C2=O)c(C)n1Cc1ccco1 | i | 0.06 | i | 7.5* | i | i | 17.0%* | i | i
O=C(OCc1nc2scc(-c3ccccc3)c2c(=O)[nH]1)c1cc(Cl)ccc1[N+](=O)[O-] | i | -3.32 | i | 6.16* | i | i | 23.5%* | i | i
O=C(Nc1ccc(SC(F)F)cc1)c1ccccc1F | i | 0.5 | i | i | i | i | · | · | ·

High-throughput results as filed in PubChem BioAssay.
